Entries after “also recorded” stand apart in the source; their conditions may differ.
How the values were obtained:
Leukemia = assay: cells; type: cell-based; conditions: Homo sapiens, 48 h, read-out: TGI Leukemia
full NCI 60 cell panel = assay: NCI 60 five-concentration screen, mean graph midpoint of all cell lines; type: cell-based; conditions: Homo sapiens, 48 h; for GI50: read-out: GI50 MG-MID (mean GI50); for IC (TGI): read-out: TGI MG-MID
HT-29 colon cancer cells [1] = assay: Cell cycle distribution by flow cytometry; type: cell-based, Human; conditions: HT-29 cells, 24 h
Outline: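 HT-29 cells grown in RPMI 1640 with 10% FBS and 2 mM L-glutamine (37 °C, 5% CO2). Test compound was added from a 10 mmol/L DMSO stock (0.01% DMSO final; DMSO-only controls) for 24 h. Cells were fixed in 70% ethanol at −20 °C for ≥12 h, treated with RNase A (10 μg/mL, 37 °C, 30 min) and stained with PI (50 μg/mL). DNA content was read by flow cytometry; one experiment representative of three.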

HT-29 colon cancer cells [2] = assay: Cell viability by trypan blue exclusion; type: cell-based, Human; conditions: HT-29 cells, 24 h, 100 or 500 nM tested
Outline: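 HT-29 cells in RPMI 1640/10% FBS/2 mM L-glutamine were plated at 2×10^4 cells/cm2. They were treated in triplicate for 24 h with 100 or 500 nM test compound (0.01% DMSO final; DMSO-only controls). Viable cells were counted by trypan blue exclusion. Values are means ± s.e.m. of three determinations.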

[3] = tested on: caspase proteases (DEVDase activity); assay: DEVDase; type: cell-based, Human; conditions: HT-29 cells, 500 nM, 48 h
Outline: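 HT-29 cells in RPMI 1640/10% FBS were exposed to 500 nM test compound for 48 h, with 0.01% DMSO and DMSO-only controls. DEVD-hydrolysing caspase (DEVDase) activity was measured fluorometrically in cell extracts. Values are means ± s.e.m. of four determinations.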

Akt(Ser473) = assay: Kinase phosphorylation by Western blotting: Akt; type: cell-based, Human; conditions: HeLa cells, 1 μM, 3 h
Outline: (§1)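 HeLa cells in RPMI 1640/10% FBS/2 mM L-glutamine were exposed to 1 μM test compound for 3 h (0.01% DMSO). Lysates were cleared at 15,000 × g for 15 min and boiled 4 min, and 80 μg protein was run on SDS-PAGE. Proteins were blotted to nitrocellulose and probed with antibodies to total and phosphorylated kinase, then a peroxidase anti-rabbit IgG (1 h). Bands were detected by ECL chemiluminescence.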

mTOR(Ser2448) = assay: Kinase phosphorylation by Western blotting: mTOR; type: cell-based, Human; conditions: HeLa cells, 1 μM, 3 h
Outline: as §1

ERK1/2(Thr202/Tyr204) = assay: Kinase phosphorylation by Western blotting: ERK1/2; type: cell-based, Human; conditions: HeLa cells, 1 μM, 3 h
Outline: as §1

JNK(Thr183/Tyr185) = assay: Kinase phosphorylation by Western blotting: JNK; type: cell-based, Human; conditions: HeLa cells, 1 μM, 3 h
Outline: as §1

p38MAPK(Thr180/Tyr182) = assay: Kinase phosphorylation by Western blotting: p38MAPK; type: cell-based, Human; conditions: HeLa cells, 1 μM, 3 h
Outline: as §1

AMPK(Thr172) = assay: Kinase phosphorylation by Western blotting: AMPK; type: cell-based, Human; conditions: HeLa cells, 1 μM, 3 h
Outline: as §1

HT-29 colon cancer cells [4] = assay: Mitochondrial membrane potential with DiOC6; type: cell-based, Human; conditions: HT-29 cells, 500 nM, 24 h
Outline: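 After 24 h in 500 nM test compound (0.01% DMSO; DMSO controls), HT-29 cells at 1×10^6 cells/mL were stained with 4 nM DiOC6 for 40 min at 37 °C in the dark. Cells were counterstained with PI at 5 μg/mL to exclude dead cells. Green fluorescence was read by flow cytometry with logarithmic amplification; one experiment representative of three to five.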

HT-29 colon cancer cells [5] = assay: Intracellular ROS content with DHE; type: cell-based, Human; conditions: HT-29 cells, 500 nM, 24 h
Outline: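 HT-29 cells were treated with 500 nM test compound for 24 h (0.01% DMSO; DMSO controls). They were then loaded with 5 μM dihydroethidium (from 10 mM DMSO stock) for 30 min at 37 °C to detect superoxide. Red fluorescence was read by flow cytometry with logarithmic amplification; one experiment representative of three to five.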

Bax = Bax expression and translocation by confocal microscopy; type: cell-based, Human; conditions: HT-29 cells, 500 nM, 24 h
CNS = assay: cells; type: cell-based; conditions: Homo sapiens, 48 h, read-out: TGI CNS

`COc1ccc2c(c1)C(=Cc1c(OC)nc3sccn13)C(=O)N2C` [Compound 39] was tested, and the IC (TGI) (Leukemia) was 4.9 µM, the GI50 (full NCI 60 cell panel) was 540 nM and the IC (TGI) (full NCI 60 cell panel) was 34.7 µM.

`Cc1cn2c(/C=C3/C(=O)Nc4cc(Cl)ccc43)c(C)nc2s1` [Compound 4] was tested, and the GI50 (full NCI 60 cell panel) was 2000 nM and the IC (TGI) (full NCI 60 cell panel) was 51.3 µM.

For `COc1ccc2c(c1)C(=Cc1c(OC)nc3sccn13)C(=O)N2` [Compound 38], the GI50 (full NCI 60 cell panel) was 70 nM, the IC (TGI) (full NCI 60 cell panel) was 19.1 µM and the “concentration that induced accumulation of cells in the G2/M phase” value (HT-29 colon cancer cells [1]) was 100 nM. The “concentration that triggered cell death (reduction in cell viability)” value (HT-29 colon cancer cells [2]) was 100 nM, the “activity of effector caspases (DEVDase activity)” value [3] was “significantly increased” and the “Akt(Ser473) phosphorylation” value (Akt(Ser473)) was “strongly reduced; also recorded: selectively and strongly inhibited”. For the same compound, the “mTOR(Ser2448) phosphorylation” value (mTOR(Ser2448)) was “no significant effect”, the “ERK1/2(Thr202/Tyr204) phosphorylation/activation” value (ERK1/2(Thr202/Tyr204)) was “slightly decreased” and the “JNK(Thr183/Tyr185) phosphorylation/activation” value (JNK(Thr183/Tyr185)) was “slightly decreased”. The “p38MAPK(Thr180/Tyr182) phosphorylation/activation” value (p38MAPK(Thr180/Tyr182)) was “slightly decreased” and the “AMPK(Thr172) phosphorylation” value (AMPK(Thr172)) was “only slightly inhibited”.

Compound `COc1nc2sccn2c1/C=C1/C(=O)Nc2ccccc21` [Compound 33] has a GI50 (full NCI 60 cell panel) of 390 nM and an IC (TGI) (full NCI 60 cell panel) of 22.9 µM.

`COc1nc2sccn2c1/C=C1/C(=O)Nc2cccc(Cl)c21` [Compound 34] gave an IC (TGI) (full NCI 60 cell panel) of 57.5 µM.

With `O=C1Nc2cc(Cl)ccc2C1=Cc1c(-c2ccccn2)nc2sccn12` [Compound 30] the GI50 (full NCI 60 cell panel) was 180 nM and the IC (TGI) (full NCI 60 cell panel) was 14.1 µM.

`Cc1ccc(-c2nc3sc(C)cn3c2/C=C2/C(=O)Nc3cc(C)c(O)cc32)cc1` [Compound 11] showed an IC (TGI) (Leukemia) of 83.2 µM, a GI50 (full NCI 60 cell panel) of 22900 nM and an IC (TGI) (full NCI 60 cell panel) of 83.2 µM.

`Cc1ccc(-c2nc3sc(C)cn3c2/C=C2/C(=O)N(C)c3ccccc32)cc1` [Compound 12] showed a GI50 (full NCI 60 cell panel) of 16600 nM and an IC (TGI) (full NCI 60 cell panel) of 83.2 µM.

`Cc1cn2c(/C=C3/C(=O)Nc4c3ccc3ccccc43)c(C)nc2s1` [Compound 5] was tested, and the IC (TGI) (full NCI 60 cell panel) was 19.9 µM, the “concentration that induced accumulation of cells in the G2/M phase” value (HT-29 colon cancer cells [1]) was 500 nM and the “concentration that triggered cell death (reduction in cell viability)” value (HT-29 colon cancer cells [2]) was 500 nM. The “activity of effector caspases (DEVDase activity)” value [3] was “significantly increased”, the “mitochondrial membrane potential (ΔΨm)” value (HT-29 colon cancer cells [4]) was “marked disruption of ΔΨm” and the “superoxide formation (intracellular ROS content)” value (HT-29 colon cancer cells [5]) was “marked increase in superoxide formation”. For the same compound, the “cellular content of Bax” value (Bax) was “significant increase in the cellular content of Bax”, the “Akt(Ser473) phosphorylation” value (Akt(Ser473)) was “did not significantly influence” and the “mTOR(Ser2448) phosphorylation” value (mTOR(Ser2448)) was “did not significantly influence”. The “ERK1/2(Thr202/Tyr204) phosphorylation/activation” value (ERK1/2(Thr202/Tyr204)) was “did not significantly influence”, the “JNK(Thr183/Tyr185) phosphorylation/activation” value (JNK(Thr183/Tyr185)) was “did not significantly influence” and the “p38MAPK(Thr180/Tyr182) phosphorylation/activation” value (p38MAPK(Thr180/Tyr182)) was “did not significantly influence”. For the same compound, the “AMPK(Thr172) phosphorylation” value (AMPK(Thr172)) was “did not significantly influence”.

Compound `Cc1nn2c(/C=C3/C(=O)Nc4c3ccc3ccccc43)c(C)nc2s1` [Compound 9] has an IC (TGI) (CNS) of 4.9 µM, a GI50 (full NCI 60 cell panel) of 500 nM and an IC (TGI) (full NCI 60 cell panel) of 8.51 µM.

In the case of `COc1ccc2c(c1)/C(=C\c1c(-c3ccc(Cl)cc3)nc3sc(C)nn13)C(=O)N2` [Compound 16], the GI50 (full NCI 60 cell panel) is reported as 93300 nM.
